Test results as given in ChEMBL document CHEMBL1151428, “Capability of 11 antipneumococcal antibiotics to select for resistance by multistep and single-step methodologies” (2007).
Converted amounts (≈) assume the structure as drawn.

What was measured:
Type in all cases: functional
Streptococcus pneumoniae [1] = assay: Antimicrobial activity against drug-resistant Streptococcus pneumoniae isolate 3665 by NCCLS M7-A7 method
Streptococcus pneumoniae [2] = assay: Antimicrobial activity against drug-resistant Streptococcus pneumoniae isolate 1077 after 29 passages with azithromycin measured after 10 antibiotic-free subculture by multi-step resistance selection technique
Outline: (§1)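 Mutants selected by daily broth passage in subinhibitory drug in cation-adjusted Mueller-Hinton broth with 5% lysed horse blood. Stability was tested by 10 daily passages on blood agar without antibiotic, then macrodilution MIC.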

Streptococcus pneumoniae [3] = assay: Antimicrobial activity against drug-resistant Streptococcus pneumoniae isolate 37 by NCCLS M7-A7 method
Streptococcus pneumoniae [4] = assay: Antimicrobial activity against drug-resistant Streptococcus pneumoniae isolate 3665 after 26 passages with clarithromycin measured after 10 antibiotic-free subculture by multi-step resistance selection technique
Streptococcus pneumoniae [5] = assay: Antimicrobial activity against drug-resistant Streptococcus pneumoniae isolate 24 by NCCLS M7-A7 method
Streptococcus pneumoniae [6] = assay: Antimicrobial activity against drug-resistant Streptococcus pneumoniae isolate 24 after 14 passages with Telithromycin measured after 10 antibiotic-free subculture by multi-step resistance selection technique; outline: as §1
Streptococcus pneumoniae [7] = assay: Antimicrobial activity against drug-resistant Streptococcus pneumoniae isolate 3243 after 33 passages with azithromycin measured after 10 antibiotic-free subculture by multi-step resistance selection technique; outline: as §1
Streptococcus pneumoniae [8] = assay: Antimicrobial activity against drug-resistant Streptococcus pneumoniae isolate 3676 after 44 passages with clarithromycin measured after 10 antibiotic-free subculture by multi-step resistance selection technique
Streptococcus pneumoniae [9] = assay: Antimicrobial activity against drug-resistant Streptococcus pneumoniae isolate 24 after 50 passages with moxifloxacin measured after 10 antibiotic-free subculture by multi-step resistance selection technique; outline: as §1
Streptococcus pneumoniae [10] = assay: Antimicrobial activity against drug-resistant Streptococcus pneumoniae isolate 1076 by NCCLS M7-A7 method
Streptococcus pneumoniae [11] = assay: Antimicrobial activity against drug-resistant Streptococcus pneumoniae isolate 2527 after 20 passages with azithromycin measured after 10 antibiotic-free subculture by multi-step resistance selection technique; outline: as §1
Streptococcus pneumoniae [12] = assay: Antimicrobial activity against drug-resistant Streptococcus pneumoniae isolate 3243 after 29 passages with Telithromycin measured after 10 antibiotic-free subculture by multi-step resistance selection technique; outline: as §1
Streptococcus pneumoniae [13] = assay: Antimicrobial activity against drug-resistant Streptococcus pneumoniae isolate 3009 after 19 passages with moxifloxacin measured after 10 antibiotic-free subculture by multi-step resistance selection technique; outline: as §1
Streptococcus pneumoniae [14] = assay: Antimicrobial activity against drug-resistant Streptococcus pneumoniae isolate 3665 after 14 passages with Telithromycin measured after 10 antibiotic-free subculture by multi-step resistance selection technique
Streptococcus pneumoniae [15] = assay: Antimicrobial activity against drug-resistant Streptococcus pneumoniae isolate 1635 after 49 passages with clarithromycin measured after 10 antibiotic-free subculture by multi-step resistance selection technique
Streptococcus pneumoniae [16] = assay: Antimicrobial activity against drug-resistant Streptococcus pneumoniae isolate 3274 after 48 passages with Telithromycin measured after 10 antibiotic-free subculture by multi-step resistance selection technique; outline: as §1
Streptococcus pneumoniae [17] = assay: Antimicrobial activity against drug-resistant Streptococcus pneumoniae isolate 3413 after 50 passages by multi-step resistance selection technique
Outline: (§2)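 Daily serial passage in subinhibitory drug levels in 1 ml cation-adjusted Mueller-Hinton broth with 5% lysed horse blood; fresh broth for tigecycline. Each day, 10 μl were taken from the tube one to two dilutions below the MIC whose turbidity matched the growth control, and used to set the next MIC. MIC by macrodilution.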

Streptococcus pneumoniae [18] = assay: Antimicrobial activity against drug-resistant Streptococcus pneumoniae isolate 37 after 50 passages by multi-step resistance selection technique
Outline: (§3)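 Daily serial passage in broth at subinhibitory drug levels: 1 ml cation-adjusted Mueller-Hinton broth with 5% lysed horse blood; fresh broth for tigecycline. Each day 10 μl inoculum taken from the tube one to two dilutions below MIC matching growth-control turbidity, used to set next MIC.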

Streptococcus pneumoniae [19] = assay: Antimicrobial activity against drug-resistant Streptococcus pneumoniae isolate 1076 after 14 passages with Telithromycin measured after 10 antibiotic-free subculture by multi-step resistance selection technique; outline: as §1
Streptococcus pneumoniae [20] = assay: Antimicrobial activity against drug-resistant Streptococcus pneumoniae isolate 1635 after 14 passages with azithromycin measured after 10 antibiotic-free subculture by multi-step resistance selection technique; outline: as §1
Streptococcus pneumoniae [21] = assay: Antimicrobial activity against drug-resistant Streptococcus pneumoniae isolate 1077 by NCCLS M7-A7 method
Streptococcus pneumoniae [22] = assay: Antimicrobial activity against drug-resistant Streptococcus pneumoniae isolate 3665 after 50 passages by multi-step resistance selection technique
Outline: as §3, with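 “MIC. Continued until ≥8-fold MIC rise, minimum 14, maximum 50 passages; MIC read by macrodilution.” for “MIC.”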

Streptococcus pneumoniae [23] = assay: Antimicrobial activity against drug-resistant Streptococcus pneumoniae isolate 37 after 14 passages with Telithromycin measured after 10 antibiotic-free subculture by multi-step resistance selection technique
Streptococcus pneumoniae [24] = assay: Antimicrobial activity against drug-resistant Streptococcus pneumoniae isolate 3243 after 20 passages with moxifloxacin measured after 10 antibiotic-free subculture by multi-step resistance selection technique; outline: as §1
Streptococcus pneumoniae [25] = assay: Antimicrobial activity against drug-resistant Streptococcus pneumoniae isolate 1076 after 50 passages by multi-step resistance selection technique
Outline: as §2, with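 “MIC. […]” for “MIC.”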

Streptococcus pneumoniae [26] = assay: Antimicrobial activity against drug-resistant Streptococcus pneumoniae isolate 1077 after 15 passages with Telithromycin measured after 10 antibiotic-free subculture by multi-step resistance selection technique; outline: as §1
Streptococcus pneumoniae [27] = assay: Antimicrobial activity against drug-resistant Streptococcus pneumoniae isolate 3009 after 18 passages with levofloxacin measured after 10 antibiotic-free subculture by multi-step resistance selection technique; outline: as §1
Streptococcus pneumoniae [28] = assay: Antimicrobial activity against drug-resistant Streptococcus pneumoniae isolate 1635 after 14 passages with clindamycin measured after 10 antibiotic-free subculture by multi-step resistance selection technique
Streptococcus pneumoniae [29] = assay: Antimicrobial activity against drug-resistant Streptococcus pneumoniae isolate 3274 after 50 passages by multi-step resistance selection technique; outline: as §2
Streptococcus pneumoniae [30] = assay: Antimicrobial activity against drug-resistant Streptococcus pneumoniae isolate 3009 after 25 passages with clarithromycin measured after 10 antibiotic-free subculture by multi-step resistance selection technique
Streptococcus pneumoniae [31] = assay: Antimicrobial activity against drug-resistant Streptococcus pneumoniae isolate 3413 after 30 passages with Telithromycin measured after 10 antibiotic-free subculture by multi-step resistance selection technique; outline: as §1
Streptococcus pneumoniae [32] = assay: Antimicrobial activity against drug-resistant Streptococcus pneumoniae isolate 24 after 50 passages by multi-step resistance selection technique; outline: as §2
Streptococcus pneumoniae [33] = assay: Antimicrobial activity against drug-resistant Streptococcus pneumoniae isolate 3413 by NCCLS M7-A7 method
Streptococcus pneumoniae [34] = assay: Antimicrobial activity against drug-resistant Streptococcus pneumoniae isolate 3676 after 50 passages by multi-step resistance selection technique
Outline: as §3, with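 “MIC. Continued until ≥8-fold MIC rise, minimum 14, maximum 50 passages; MIC read by macrodilution.” for “MIC.”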

Streptococcus pneumoniae [35] = assay: Antimicrobial activity against drug-resistant Streptococcus pneumoniae isolate 3676 after 14 passages with Telithromycin measured after 10 antibiotic-free subculture by multi-step resistance selection technique
Streptococcus pneumoniae [36] = assay: Antimicrobial activity against drug-resistant Streptococcus pneumoniae isolate 3009 by NCCLS M7-A7 method
Streptococcus pneumoniae [37] = assay: Antimicrobial activity against drug-resistant Streptococcus pneumoniae isolate 2527 after 50 passages by multi-step resistance selection technique
Outline: as §2, with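 “MIC. […]” for “MIC.”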

Streptococcus pneumoniae [38] = assay: Antimicrobial activity against drug-resistant Streptococcus pneumoniae isolate 3009 after 50 passages by multi-step resistance selection technique
Outline: as §2, with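 “MIC. […]” for “MIC.”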

Structure (SMILES)	MIC (Streptococcus pneumoniae [1]) [mg/L]	MIC (Streptococcus pneumoniae [2]) [mg/L]	MIC (Streptococcus pneumoniae [3]) [mg/L]	MIC (Streptococcus pneumoniae [4]) [mg/L]	MIC (Streptococcus pneumoniae [5]) [mg/L]	MIC (Streptococcus pneumoniae [6]) [mg/L]	MIC (Streptococcus pneumoniae [7]) [mg/L]	MIC (Streptococcus pneumoniae [8]) [mg/L]	MIC (Streptococcus pneumoniae [9]) [mg/L]	MIC (Streptococcus pneumoniae [10]) [mg/L]	MIC (Streptococcus pneumoniae [11]) [mg/L]	MIC (Streptococcus pneumoniae [12]) [mg/L]	MIC (Streptococcus pneumoniae [13]) [mg/L]	MIC (Streptococcus pneumoniae [14]) [mg/L]	MIC (Streptococcus pneumoniae [15]) [mg/L]	MIC (Streptococcus pneumoniae [16]) [mg/L]	MIC (Streptococcus pneumoniae [17]) [mg/L]	MIC (Streptococcus pneumoniae [18]) [mg/L]	MIC (Streptococcus pneumoniae [19]) [mg/L]	MIC (Streptococcus pneumoniae [20]) [mg/L]	other results
CO/N=C1\CN(c2nc3c(cc2F)c(=O)c(C(=O)O)cn3C2CC2)CC1CN (configuration not stated) [GEMIFLOXACIN]	0.016 (≈ 0.0411 µM)	0.25 (≈ 0.642 µM)	0.016 (≈ 0.0411 µM)	0.03 (≈ 0.077 µM)	0.016 (≈ 0.0411 µM)	0.016 (≈ 0.0411 µM)	0.03 (≈ 0.077 µM)	0.03 (≈ 0.077 µM)	0.5 (≈ 1.28 µM)	0.25 (≈ 0.642 µM)	0.25 (≈ 0.642 µM)	0.03 (≈ 0.077 µM)	0.125 (≈ 0.321 µM)	0.03 (≈ 0.077 µM)	0.03 (≈ 0.077 µM)	0.03 (≈ 0.077 µM)	0.016 (≈ 0.0411 µM)	0.016 (≈ 0.0411 µM)	0.25 (≈ 0.642 µM)	0.03 (≈ 0.077 µM)	MIC (Streptococcus pneumoniae [21]): 0.25 mg/L (≈ 0.642 µM); MIC (Streptococcus pneumoniae [22]): 0.06 mg/L (≈ 0.154 µM); MIC (Streptococcus pneumoniae [23]): 0.03 mg/L (≈ 0.077 µM); MIC (Streptococcus pneumoniae [24]): 0.06 mg/L (≈ 0.154 µM); MIC (Streptococcus pneumoniae [25]): 0.5 mg/L (≈ 1.28 µM); MIC (Streptococcus pneumoniae [26]): 0.25 mg/L (≈ 0.642 µM); MIC (Streptococcus pneumoniae [27]): 1 mg/L (≈ 2.57 µM); MIC (Streptococcus pneumoniae [28]): 0.03 mg/L (≈ 0.077 µM); MIC (Streptococcus pneumoniae [29]): 0.06 mg/L (≈ 0.154 µM); MIC (Streptococcus pneumoniae [30]): 0.03 mg/L (≈ 0.077 µM); MIC (Streptococcus pneumoniae [31]): 0.03 mg/L (≈ 0.077 µM); MIC (Streptococcus pneumoniae [32]): 0.03 mg/L (≈ 0.077 µM); MIC (Streptococcus pneumoniae [33]): 0.016 mg/L (≈ 0.0411 µM); MIC (Streptococcus pneumoniae [34]): 0.03 mg/L (≈ 0.077 µM); MIC (Streptococcus pneumoniae [35]): 0.06 mg/L (≈ 0.154 µM); MIC (Streptococcus pneumoniae [36]): 0.016 mg/L (≈ 0.0411 µM)
C[C@@H](O)[C@H]1C(=O)N2C(C(=O)O)=C(SCCNC=N)C[C@H]12 [IMIPENEM ANHYDROUS]	0.03 (≈ 0.1 µM)	0.008 (≈ 0.0267 µM)	0.5 (≈ 1.67 µM)	0.03 (≈ 0.1 µM)	0.5 (≈ 1.67 µM)	0.25 (≈ 0.835 µM)	0.03 (≈ 0.1 µM)	0.016 (≈ 0.0534 µM)	0.5 (≈ 1.67 µM)	0.008 (≈ 0.0267 µM)	0.5 (≈ 1.67 µM)	0.016 (≈ 0.0534 µM)	0.008 (≈ 0.0267 µM)	0.008 (≈ 0.0267 µM)	0.002 (≈ 0.00668 µM)	0.016 (≈ 0.0534 µM)	0.06 (≈ 0.2 µM)	0.5 (≈ 1.67 µM)	0.004 (≈ 0.0134 µM)	0.002 (≈ 0.00668 µM)	MIC (Streptococcus pneumoniae [21]): 0.008 mg/L (≈ 0.0267 µM); MIC (Streptococcus pneumoniae [22]): 0.016 mg/L (≈ 0.0534 µM); MIC (Streptococcus pneumoniae [23]): 0.25 mg/L (≈ 0.835 µM); MIC (Streptococcus pneumoniae [37]): 0.25 mg/L (≈ 0.835 µM); MIC (Streptococcus pneumoniae [24]): 0.004 mg/L (≈ 0.0134 µM); MIC (Streptococcus pneumoniae [25]): 0.008 mg/L (≈ 0.0267 µM); MIC (Streptococcus pneumoniae [26]): 0.008 mg/L (≈ 0.0267 µM); MIC (Streptococcus pneumoniae [28]): 0.002 mg/L (≈ 0.00668 µM); MIC (Streptococcus pneumoniae [29]): 0.03 mg/L (≈ 0.1 µM); MIC (Streptococcus pneumoniae [31]): 0.125 mg/L (≈ 0.418 µM); MIC (Streptococcus pneumoniae [38]): 0.008 mg/L (≈ 0.0267 µM); MIC (Streptococcus pneumoniae [32]): 0.5 mg/L (≈ 1.67 µM); MIC (Streptococcus pneumoniae [33]): 0.125 mg/L (≈ 0.418 µM); MIC (Streptococcus pneumoniae [34]): 0.016 mg/L (≈ 0.0534 µM); MIC (Streptococcus pneumoniae [35]): 0.008 mg/L (≈ 0.0267 µM); MIC (Streptococcus pneumoniae [36]): 0.008 mg/L (≈ 0.0267 µM)
